# A3G deaminase = APOBEC3G (human) deaminase inhibition; hit rate 0.28% among 330,000; Q9HC16; inhibition, % at 20 µM; AID 493012; recombinant A3G, ssDNA deamination FAM/TAMRA fluorescence;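 active = inhibition of at least 40% at 20 µM, with no more than 30% in the related APOBEC3A deaminase screen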;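 note: plate controls were DMSO wells with A3G for no effect and wells lacking A3G enzyme for full effect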
# Target sequence (Q9HC16 whole entry, looked up): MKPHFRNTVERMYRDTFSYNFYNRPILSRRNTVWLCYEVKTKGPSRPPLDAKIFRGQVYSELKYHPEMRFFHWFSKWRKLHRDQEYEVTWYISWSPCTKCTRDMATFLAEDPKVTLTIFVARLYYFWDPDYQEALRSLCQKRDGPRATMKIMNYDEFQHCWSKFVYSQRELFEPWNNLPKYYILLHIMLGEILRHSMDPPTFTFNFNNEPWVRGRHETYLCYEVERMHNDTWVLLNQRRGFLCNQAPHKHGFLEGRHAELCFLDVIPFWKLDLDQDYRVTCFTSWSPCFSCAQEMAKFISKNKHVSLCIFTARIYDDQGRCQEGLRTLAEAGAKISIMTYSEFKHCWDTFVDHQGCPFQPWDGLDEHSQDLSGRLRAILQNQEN
# PfGluPho inh = PfG6PD (Plasmodium falciparum) enzyme inhibition | PfGluPho enzyme, NADPH resazurin-diaphorase fluorescence | inhibition, % at 20 µM | hit rate 0.78% among 350,000 | AID 504690;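 active = inhibition reaching at least a set limit at 20 µM in the primary screen, cut at about 59% in these data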;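 note: 0% = DMSO wells with substrate and 100% = DMSO wells lacking glucose-6-phosphate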
# PfM18AAP inh = blocks P. falciparum M18 aspartyl aminopeptidase; recombinant PfM18AAP, H-Glu-NHMec fluorogenic cleavage; inhibition, % at 7.35 µM; hit rate 1.2% among 290,000; AID 1822;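 active = inhibition above the campaign mean inhibition over all tested compounds plus 3 SD, cut at about 28% in these data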;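 note: 0% = plate median of test compound wells and 100% = 2 mM ZnCl2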
# HKDC1 inh = inhibitors of human hexokinase HKDC1; inhibition, % at 20 µM; hit rate 0.16% among 340,000; Q2TB90; AID 493160; recombinant HKDC1, G6PDH/diaphorase resazurin coupled fluorescence;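 active = inhibition above about 35% when tested at 20 µM, limit read from the data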;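 note: plate controls were DMSO wells with enzyme for no effect and DMSO wells lacking enzyme for full effect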
#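 Material: recombinant HKDC1 hexokinase; Amount: HKDC1 at 5 µg/mL; Medium: Tris pH 8.0 buffer with MgCl2, Tween-20, BSA, BME; Schedule: 90 min reaction incubation at room temperature, dark; Technique: coupled resazurin fluorescence, excitation 525 nm, emission 613 nm.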
# APOBEC3A inh = blocks human APOBEC3A ssDNA deamination; hit rate 0.41% among 330,000; recombinant A3A, FAM/TAMRA ssDNA deamination fluorescence; P31941; inhibition, % at 20 µM;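 active = at least 40% inhibition at 20 µM here, with at most 30% in a related deaminase screen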;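 note: plate controls were A3A with DMSO for no effect and wells lacking A3A enzyme for full effect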
# Target sequence (P31941 whole entry, looked up): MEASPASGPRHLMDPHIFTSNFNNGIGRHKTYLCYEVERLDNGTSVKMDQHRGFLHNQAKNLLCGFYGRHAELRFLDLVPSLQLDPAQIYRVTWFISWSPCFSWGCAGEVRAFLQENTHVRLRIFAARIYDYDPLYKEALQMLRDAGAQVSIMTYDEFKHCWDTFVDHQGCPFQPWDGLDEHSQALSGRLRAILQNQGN
# UBC9 SUMO inh = SUMOylation inhibition; HTRF SUMOylation assay, SAE1/SAE2 + UBC9, in vitro; inhibition, % at 35 µM; hit rate 0.36% among 290,000; in the data active = inhibition above about 50%, passing the limit was not always enough
# * = called active by the depositor; · = no result given. Hits are enriched below; roughly 2.4% of the tested compounds scored in any of these assays.
SMILES,A3G deaminase,PfGluPho inh,PfM18AAP inh,HKDC1 inh,APOBEC3A inh,UBC9 SUMO inh
CCNC(=S)NNC(=O)c1csc(CC)c1,-4,-13,31*,-7,-6,1
Cc1sc2ccc3sccc3c2[n+]1C,44,52,30*,-9,57,-4
Cc1ccc(/C=N/NC(=O)c2cccc(S(=O)(=O)Nc3cccc(Cl)c3)c2)o1,-3,-11,-5,-13,-1,61*
Cc1[nH]n(-c2ccccc2)c(=S)c1C=Nc1ccc([N+](=O)[O-])cc1,·,98*,51*,-9,·,-14
CC(C(=O)Nc1ccc(C(=O)O)c(O)c1)N1C(=O)/C(=C\c2ccco2)SC1=S (stereo not given),69,5,28*,14,90,57*
Cc1[nH]c(=S)c(C#N)c(-c2ccccc2)c1C(=O)Nc1ccccc1,12,27,28*,-1,-3,25
COc1ccc(O)c(C(=O)c2cnn(C(=O)c3cccc(N(C)C)c3)c2)c1,-4,-18,·,3,-2,·
CCOC(=O)C1(Cc2ccccc2C(F)(F)F)CCN(C(C)COC)CC1 (stereo not given),-3,-11,-2,-6,1,10
Cc1ccc(-c2cc(C(=O)N/N=C/c3ccco3)n[nH]2)s1,-1,-1,-3,-4,-1,63*
CCOC(=O)Cn1c2ccccc2c2nc3ccccc3nc21,-8,38,-5,2,-4,94*
O=C(Nc1cccc(Cl)c1)Nc1nnc(-c2ccncc2)s1,-10,2,1,-5,0,56*
O=C(Nc1ccc(F)cc1)C1=CC(=O)N2CCN=C2S1,0,·,29*,·,-1,8
O=C(O)CC1(O)C(=O)N(Cc2ccccc2)c2ccccc21 (stereo not given),-5,-4,-7,-10,0,12
O=[N+]([O-])c1cc(-c2ncccn2)c([N+](=O)[O-])s1,-5,123*,-49,10,0,-3
C=CCNC(=O)c1ccccc1NS(=O)(=O)c1ccc(SC)cc1,-5,-28,4,-8,-3,2
CC(C(=O)N(C)C1CCS(=O)(=O)C1)N1C(=O)/C(=C/c2cccs2)SC1=S (stereo not given),-10,10,3,3,-6,5
Nc1nc(=S)c2ncn(C3CCCCC3)c2[nH]1,·,49,·,3,·,·
N#Cc1c(N)n(-c2cccc(C(=O)O)c2)c2nc3ccccc3nc12,-9,-5,-1,-1,-4,60*
COC1C=COC2(C)Oc3c(C)c(O)c4c(O)c(c(CN5CCN(C)CC5)c(O)c4c3C2=O)NC(=O)C(C)=CC=CC(C)C(O)C(C)C(O)C(C)C(OC(C)=O)C1C (stereo not given),·,27,·,7,·,·
COc1ccc(-c2ccn(-c3cccc(F)n3)n2)cc1,-4,27,32*,-8,-5,8
N=C1S/C(=C\c2ccc(-c3ccccc3C(=O)O)o2)C(=O)N1c1ccc2c(c1)OCO2,·,1,4,18,·,15
c1ccc2c(c1)CCN(C1CCCCC1)C2,-3,-11,-1,-4,0,-1
CC1CN(C(=O)COC(=O)COc2ccc(C#N)cc2)CC(C)O1 (stereo not given),-5,0,·,-1,-2,·
COc1cccc(C(C[N+](=O)[O-])c2c(C)[nH]n(-c3ccccc3)c2=O)c1 (stereo not given),4,-11,39*,0,-4,97*
CCN1c2ccccc2N(C)C1(C)c1ccccc1 (stereo not given),·,67*,-2,24,·,-4
SMILES,A3G deaminase,PfGluPho inh,PfM18AAP inh,HKDC1 inh,APOBEC3A inh,UBC9 SUMO inh
O=C(/C=C/c1ccco1)NC(=S)Nc1ccc(C(=O)O)cc1,57,4,29*,9,78,45
O=C(O)CN1C(=O)/C(=C\c2cc(Br)ccc2OCc2ccc([N+](=O)[O-])cc2)SC1=S,-4,-36,-13,25,26,51*
Cn1c2ccccc2c2cnn(CC(=O)NCCCN3CCN(c4ccccc4F)CC3)c(=O)c21,-4,3,-1,-4,-3,-1
O=C1[C@@H]2[C@@H]3C[C@@H]([C@H]4ON=C(c5ccc(Cl)cc5Cl)[C@@H]34)[C@@H]2C(=O)N1C1CCCCC1,-7,8,-3,-1,-1,-12
CC(=O)/C(=N\Nc1ccccc1)Sc1cccc2cccnc12,-3,-37,31*,-6,-1,-5
COc1ccc(C(=O)C=Cc2ccc3c(c2)OCO3)cc1OC,·,16,·,·,·,·
COc1cc(C(C[N+](=O)[O-])c2c(C)[nH]c3ccccc23)ccc1O (stereo not given),-3,3,29*,-3,-3,-17
O=C(NC1CCCCCC1)C(=S)N1CCCC1,-5,-6,-1,-5,-2,5
N#C/C(=N/Nc1ccc(OC(F)(F)F)cc1)C(N)=S,14,-11,2,4,2,7
Cc1cccc2c(CCNC(=O)c3ccc([N+](=O)[O-])cc3)c[nH]c12,-6,-4,1,12,1,-6
COc1ccc2nc(N3CCCCC3)c(/C=C3\SC(=S)NC3=O)cc2c1,-5,-27,-4,9,1,49
CC(=O)OCCNc1cc(Sc2nc3ccccc3[nH]2)c2nonc2c1[N+](=O)[O-],·,65*,-62,11,·,39
CCC(=O)c1ccc(Oc2nc3c(c(=O)n(C)c(=O)n3C)n2CC)cc1,-9,2,0,2,-5,11
COc1ccc(S(=O)(=O)Nc2ccccc2C(=O)NN2CCOCC2)cc1OC,-3,-8,·,-4,-1,·
C#CCOCCOCCOCCNc1nc(N2CCN(C(=O)CCCCCCCCCCNC(=O)[C@@H](CCSC)n3cc(CCO)nn3)CC2)nc(N2CCN(C(=O)CCCCCCCCCCNC(=O)[C@H](CCCN=C(N)N)n3cc(C[C@@H](C)CC)nn3)CC2)n1,-5,69*,·,10,-4,·
Clc1cccc(C2Nc3cccc4cccc(c34)N2)c1,21,21,32*,10,5,28
Cc1ccccc1CSc1nc2[nH]ncc2c(=O)[nH]1,-6,0,31*,-6,7,-4
O=C(NCCc1ccccc1)C(=O)N/N=C/c1ccc2c(c1)OCO2,3,1,4,-5,3,6
O=C1ON=C(c2ccc([N+](=O)[O-])cc2)/C1=C/c1ccccc1O,-7,9,29*,14,-2,15
CCn1cc(/C=C/c2cc[n+](C)cc2)c2ccccc21,·,-5,10,2,·,15
COc1ccc(/C(=N/Nc2ncnc3ccccc23)C(=O)O)cc1,-5,-6,12,-1,1,13
COCCCn1c(=N)c(C(N)=S)cc2c(=O)n3cccc(C)c3nc21,14,40,·,-3,14,·
O=C1CN=CN=CN1c1ccc(Cl)cc1Cl,-7,-14,40*,-2,-2,-4
Cn1cc(S(=O)(=O)NCc2ccc(F)cc2)c(=O)n(C)c1=O,-2,14,-11,-7,0,22
COc1ccc(NC(=O)CCCNC(=O)Cn2cnc3sc(C)c(C)c3c2=O)c(OC)c1,-3,-3,-6,4,0,1

# Compound activity (PubChem)
